The source of these data is ChEMBL document CHEMBL1123816, “Synthesis and antidepressant properties of novel 2-substituted 4,5-dihydro-1H-imidazole derivatives” (J Med Chem, 1987).

Test [1] in a line: selectivity ratio (Alpha-1[3H]-prazosin/Alpha2[3H]-clonidine).
The target in test [2] is T1, Adrenergic receptor alpha-2 (Rattus norvegicus, UniProt P22086+P19328+P22909).
T1 sequence (P22086 whole entry): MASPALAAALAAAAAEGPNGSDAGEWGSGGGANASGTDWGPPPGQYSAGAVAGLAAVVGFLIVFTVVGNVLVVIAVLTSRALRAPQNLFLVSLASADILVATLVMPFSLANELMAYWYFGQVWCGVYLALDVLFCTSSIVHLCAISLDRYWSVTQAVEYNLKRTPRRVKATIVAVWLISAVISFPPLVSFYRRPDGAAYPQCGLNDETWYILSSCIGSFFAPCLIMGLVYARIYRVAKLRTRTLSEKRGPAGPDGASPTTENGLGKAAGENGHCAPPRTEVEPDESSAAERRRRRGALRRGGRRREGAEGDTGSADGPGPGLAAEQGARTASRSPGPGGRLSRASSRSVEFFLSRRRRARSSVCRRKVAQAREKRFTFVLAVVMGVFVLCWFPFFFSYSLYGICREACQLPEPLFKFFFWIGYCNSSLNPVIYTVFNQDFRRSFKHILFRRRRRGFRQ
T1 sequence (P19328 whole entry): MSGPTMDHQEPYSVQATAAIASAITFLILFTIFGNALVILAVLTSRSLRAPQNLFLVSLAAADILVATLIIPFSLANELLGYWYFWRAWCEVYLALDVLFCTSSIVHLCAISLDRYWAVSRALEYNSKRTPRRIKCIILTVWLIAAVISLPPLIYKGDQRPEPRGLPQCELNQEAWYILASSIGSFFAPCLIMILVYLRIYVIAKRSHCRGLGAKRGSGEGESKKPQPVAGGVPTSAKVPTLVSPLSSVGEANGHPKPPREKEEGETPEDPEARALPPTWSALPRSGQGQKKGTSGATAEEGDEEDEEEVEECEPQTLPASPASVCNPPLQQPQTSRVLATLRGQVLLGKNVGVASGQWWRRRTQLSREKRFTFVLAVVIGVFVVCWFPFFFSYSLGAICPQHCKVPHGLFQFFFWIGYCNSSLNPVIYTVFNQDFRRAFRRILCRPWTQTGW
T1 sequence (P22909 whole entry): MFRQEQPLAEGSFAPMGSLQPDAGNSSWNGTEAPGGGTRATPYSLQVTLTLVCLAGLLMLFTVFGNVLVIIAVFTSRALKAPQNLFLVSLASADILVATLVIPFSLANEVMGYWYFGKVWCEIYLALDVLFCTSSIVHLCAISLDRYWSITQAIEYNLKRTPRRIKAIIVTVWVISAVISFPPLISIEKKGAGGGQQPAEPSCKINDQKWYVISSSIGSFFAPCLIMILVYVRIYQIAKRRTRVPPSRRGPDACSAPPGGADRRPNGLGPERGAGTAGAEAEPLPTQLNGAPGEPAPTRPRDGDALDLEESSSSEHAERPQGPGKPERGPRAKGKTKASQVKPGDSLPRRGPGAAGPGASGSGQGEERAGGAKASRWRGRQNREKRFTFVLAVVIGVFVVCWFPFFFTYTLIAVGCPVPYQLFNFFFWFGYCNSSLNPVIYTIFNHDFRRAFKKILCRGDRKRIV
The experiment in a line: Ability to displace [3H]clonidine from alpha-2 adrenergic receptor in rat brain homogenates in vitro. It is filed as tissue-based.

The target in test [3] is T2, Adrenergic receptor alpha-1 (Rattus norvegicus, UniProt P15823+P23944+P43140).
T2 sequence (P15823 whole entry): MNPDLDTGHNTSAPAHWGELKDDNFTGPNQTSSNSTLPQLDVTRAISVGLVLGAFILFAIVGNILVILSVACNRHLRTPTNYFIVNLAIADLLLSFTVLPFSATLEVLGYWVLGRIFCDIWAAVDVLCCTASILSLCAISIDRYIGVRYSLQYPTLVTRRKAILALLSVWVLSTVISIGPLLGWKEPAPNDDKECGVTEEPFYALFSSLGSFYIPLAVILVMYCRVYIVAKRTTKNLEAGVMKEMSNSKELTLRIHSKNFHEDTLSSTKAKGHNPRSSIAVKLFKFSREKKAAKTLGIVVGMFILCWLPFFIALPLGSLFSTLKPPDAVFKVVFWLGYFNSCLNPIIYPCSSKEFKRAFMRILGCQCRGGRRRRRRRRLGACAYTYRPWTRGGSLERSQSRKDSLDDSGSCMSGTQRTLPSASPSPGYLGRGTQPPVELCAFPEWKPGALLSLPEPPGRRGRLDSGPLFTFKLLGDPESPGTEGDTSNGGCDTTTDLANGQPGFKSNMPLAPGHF
T2 sequence (P23944 whole entry): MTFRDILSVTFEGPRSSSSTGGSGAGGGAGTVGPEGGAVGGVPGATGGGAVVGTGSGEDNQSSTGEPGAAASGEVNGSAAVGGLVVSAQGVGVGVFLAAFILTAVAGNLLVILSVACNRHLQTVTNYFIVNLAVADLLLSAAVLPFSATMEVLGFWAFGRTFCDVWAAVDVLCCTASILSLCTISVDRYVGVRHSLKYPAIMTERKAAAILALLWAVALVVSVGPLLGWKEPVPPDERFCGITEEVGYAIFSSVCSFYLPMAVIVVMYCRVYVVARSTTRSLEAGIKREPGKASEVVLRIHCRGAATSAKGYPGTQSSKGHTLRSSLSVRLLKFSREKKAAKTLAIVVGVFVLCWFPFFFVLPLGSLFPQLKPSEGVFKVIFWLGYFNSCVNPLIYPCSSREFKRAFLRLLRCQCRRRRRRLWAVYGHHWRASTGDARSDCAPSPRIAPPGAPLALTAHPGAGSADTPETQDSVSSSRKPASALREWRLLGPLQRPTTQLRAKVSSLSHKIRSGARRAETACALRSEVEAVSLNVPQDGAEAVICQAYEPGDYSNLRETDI
T2 sequence (P43140 whole entry): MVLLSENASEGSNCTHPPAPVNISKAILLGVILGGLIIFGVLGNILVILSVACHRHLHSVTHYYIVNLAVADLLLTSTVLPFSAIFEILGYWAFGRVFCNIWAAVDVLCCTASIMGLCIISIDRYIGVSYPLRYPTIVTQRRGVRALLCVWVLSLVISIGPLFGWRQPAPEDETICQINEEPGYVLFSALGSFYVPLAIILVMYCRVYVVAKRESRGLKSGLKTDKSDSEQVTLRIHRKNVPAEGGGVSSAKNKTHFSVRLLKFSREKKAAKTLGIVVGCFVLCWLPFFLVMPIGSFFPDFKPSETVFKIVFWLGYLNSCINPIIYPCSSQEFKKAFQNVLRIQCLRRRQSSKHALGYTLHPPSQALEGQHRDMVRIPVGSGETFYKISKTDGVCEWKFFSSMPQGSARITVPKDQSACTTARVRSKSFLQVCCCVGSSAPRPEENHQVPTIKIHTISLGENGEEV
The experiment in a line: Ability to displace [3H]prazosin from alpha-1 adrenergic receptor in rat brain homogenates in vitro. It is filed as tissue-based. In short, it runs like this: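 Rat brain cortex membranes in 50 mM Tris pH 7.7, washed at 48000g, final resuspension 150 volumes. Incubated with 0.03 nM [3H]prazosin and graded test concentrations for 90 min at 25 °C. Unlabeled phentolamine (10 μM) defined nonspecific binding. Filtered on GF/B, scintillation counted. Triplicate assays; IC50 from logit plot converted to apparent Ki via Cheng–Prusoff.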

With `CC1=C(CC2=NCCN2)CCc2ccccc21.Cl`, in test [1], the Selectivity ratio amounted to 12.3. Further, the results for the Ki in test [2] and in test [3] were 12 nM and 148 nM, respectively.
Regarding `C1=C(CC2=NCCN2)CCc2ccccc21.Cl` [NAPAMEZOLE HYDROCHLORIDE], the Ratio in test [1] was determined as 3.4. In addition, the inhibitory constant (Ki) (as a rule, a measure of affinity in units of concentration, obtained from inhibition or displacement) was 23 nM in test [2] and 78 nM in test [3].
